Results taken from ChEMBL document CHEMBL3813647, “Discovery of an Orally Active and Liver-Targeted Prodrug of 5-Fluoro-2'-Deoxyuridine for the Treatment of Hepatocellular Carcinoma” (J Med Chem, 2016).

tested on: Plasma; test: AUC (infinity) in Sprague-Dawley rat plasma assessed as FDUR formation at 49.87 mg/kg administered through oral gavage measured up to 24 hrs by HPLC-MS/MS analysis; type: ADME, organism-based; parameters: dose 49.87 mg/kg, route oral, time infinity; details: in vivo
How it was run: (§1)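 Male Sprague-Dawley rats (220 ± 20 g), single gavage of 0.096 mmol/kg. FDUR was dosed in H2O; the prodrugs were dosed in 20% hydroxypropyl-β-cyclodextrin. n = 3 per time point, sampled at 0.25–24 h. Plasma (EDTA-K2, cardiac puncture) and freeze-clamped liver were homogenized in 20 mM EDTA-K2/70% MeOH. Analytes measured by HPLC-MS/MS in ESI negative mode.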

Structure (SMILES) | AUC
Cc1ccccc1COP(=O)(NCc1ccccc1)OC[C@H]1O[C@@H](n2cc(F)c(=O)[nH]c2=O)C[C@@H]1O (stereo partly drawn) | 41 ng·h/mL

tested on: Liver; test: Cmax in Sprague-Dawley rat liver assessed as FDUR formation at 49.87 mg/kg administered through oral gavage measured up to 24 hrs by HPLC-MS/MS analysis; type: ADME, organism-based; parameters: dose 49.87 mg/kg, route oral; details: in vivo; how it was run: as §1

Structure (SMILES) | Cmax
Cc1ccccc1COP(=O)(NCc1ccccc1)OC[C@H]1O[C@@H](n2cc(F)c(=O)[nH]c2=O)C[C@@H]1O (stereo partly drawn) | 50 ng/g

tested on: Liver; test: Cmax in Sprague-Dawley rat liver assessed as FdUMP formation at 49.87 mg/kg administered through oral gavage measured up to 24 hrs by HPLC-MS/MS analysis; type: ADME, organism-based; parameters: dose 49.87 mg/kg, route oral; details: in vivo; how it was run: as §1

Structure (SMILES) | Cmax
Cc1ccccc1COP(=O)(NCc1ccccc1)OC[C@H]1O[C@@H](n2cc(F)c(=O)[nH]c2=O)C[C@@H]1O (stereo partly drawn) | 55 ng/g

tested on: Liver; test: AUC (infinity) in Sprague-Dawley rat liver assessed as FDUR formation at 49.87 mg/kg administered through oral gavage measured up to 24 hrs by HPLC-MS/MS analysis; type: ADME, organism-based; parameters: dose 49.87 mg/kg, route oral, time infinity; details: in vivo; how it was run: as §1

Structure (SMILES) | AUC
Cc1ccccc1COP(=O)(NCc1ccccc1)OC[C@H]1O[C@@H](n2cc(F)c(=O)[nH]c2=O)C[C@@H]1O (stereo partly drawn) | 838 ng·h/g

tested on: Liver; test: AUC (infinity) in Sprague-Dawley rat liver assessed as FdUMP formation at 49.87 mg/kg administered through oral gavage measured up to 24 hrs by HPLC-MS/MS analysis; type: ADME, organism-based; parameters: dose 49.87 mg/kg, time infinity, route oral; details: in vivo; how it was run: as §1

Structure (SMILES) | AUC
Cc1ccccc1COP(=O)(NCc1ccccc1)OC[C@H]1O[C@@H](n2cc(F)c(=O)[nH]c2=O)C[C@@H]1O (stereo partly drawn) | < 155 ng·h/g

tested on: not listed separately; test: Ratio of FdUMP AUC (infinity) in Sprague-Dawley rat liver to FDUR AUC (infinity) in Sprague-Dawley rat plasma at 49.87 mg/kg administered through oral gavage; type: ADME, organism-based; details: in vivo
How it was run: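 Male Sprague-Dawley rats (220 20 g), single gavage of 0.096 mmol/kg prodrug in 20% hydroxypropyl-β-cyclodextrin. Blood by cardiac puncture under isoflurane and liver at 0.25–24 h, n = 3 per time point. Liver freeze-clamped and homogenized in 20 mM EDTA-K2/70% MeOH. FdUMP (liver) and FDUR (plasma) by HPLC-MS/MS, negative ESI. Index = AUC(inf) liver FdUMP / AUC(inf) plasma FDUR.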

Structure (SMILES) | Ratio AUC
Cc1ccccc1COP(=O)(NCc1ccccc1)OC[C@H]1O[C@@H](n2cc(F)c(=O)[nH]c2=O)C[C@@H]1O (stereo partly drawn) | < 3.8

tested on: Liver; test: Drug uptake in Sprague-Dawley rat liver S9 fraction treated with (S)-Isopropyl 2-(((R)-(((2R,3S,5R)-5-(5-fluoro-2,4-dioxo 3,4-dihydropyrimidin-1(2H)-yl)-3-hydroxytetrahydrofuran-2-yl)methoxy)((2-methylbenzyl)oxy)phosphoryl)amino)propanoate at 20 ug/mL preincubated for 5 mins followed by NADPH addition measured at 20 mins by HPLC-MS/MS analysis; type: ADME, subcellular; details: s9, 20 min
How it was run: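 Rat liver S9 (10 mg/mL) incubated with compound at 20 μg/mL. Parent, intermediate A and FdUMP followed over time by HPLC-MS/MS. Negative control run without NADPH.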

Structure (SMILES) | Drug uptake
Cc1ccccc1CO[P@](=O)(N[C@@H](C)C(=O)O)OC[C@H]1O[C@@H](n2cc(F)c(=O)[nH]c2=O)C[C@@H]1O | metabolite_detected
O=c1[nH]c(=O)n([C@H]2C[C@H](O)[C@@H](COP(=O)(O)O)O2)cc1F [5-FLUORODEOXYURIDYLATE] | metabolite_detected

tested on: not listed separately; test: Half life in rat plasma by HPLC analysis; type: ADME, cell-free; details: not given
How it was run: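 Rat plasma, 37 °C. Compound added from a 2.5 mM stock, sampled at 0–24 h, quenched with MeOH. Analyzed by HPLC-UV at 267 nm (C8 column, MeOH:H2O 68:32). Triplicate samples.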

Structure (SMILES) | half-life
Cc1ccccc1COP(=O)(N[C@@H](C)C(=O)OC(C)C)OC[C@H]1O[C@@H](n2cc(F)c(=O)[nH]c2=O)C[C@@H]1O (stereo partly drawn) | < 4.98 min
COc1cccc(COP(=O)(NCc2ccccc2)OC[C@H]2O[C@@H](n3cc(F)c(=O)[nH]c3=O)C[C@@H]2O)c1 (stereo partly drawn) | > 1440 min
O=c1[nH]c(=O)n([C@H]2C[C@H](O)[C@@H](COP(=O)(NCc3ccccc3)OCc3cccc([N+](=O)[O-])c3)O2)cc1F (stereo partly drawn) | > 1440 min
O=c1[nH]c(=O)n([C@H]2C[C@H](O)[C@@H](COP(=O)(NCc3ccccc3)OCc3ccc(Br)cc3)O2)cc1F (stereo partly drawn) | > 1440 min

Results, then the compound that gave them:

half-life | Structure (SMILES)
> 1440 min | O=c1[nH]c(=O)n([C@H]2C[C@H](O)[C@@H](COP(=O)(NCc3ccccc3)OCc3cccc(F)c3)O2)cc1F (stereo partly drawn)
> 1440 min | Cc1ccccc1COP(=O)(NCc1ccccc1)OC[C@H]1O[C@@H](n2cc(F)c(=O)[nH]c2=O)C[C@@H]1O (stereo partly drawn)
> 1440 min | O=c1[nH]c(=O)n([C@H]2C[C@H](O)[C@@H](COP(=O)(NCc3ccccc3)OCc3ccc(Cl)cc3)O2)cc1F (stereo partly drawn)
> 1440 min | O=c1[nH]c(=O)n([C@H]2C[C@H](O)[C@@H](COP(=O)(NCc3ccccc3)OCc3ccc([N+](=O)[O-])cc3)O2)cc1F (stereo partly drawn)
> 1440 min | O=c1[nH]c(=O)n([C@H]2C[C@H](O)[C@@H](COP(=O)(NCc3ccccc3)OCc3ccccc3)O2)cc1F (stereo partly drawn)

tested on: Liver; test: Drug metabolism in phenobarbital/beta-napthoflavone treated Sprague-Dawley rat liver S9 fraction assessed as prodrug activation at 50 uM preincubated for 5 mins followed by NADPH addition measured up to 60 mins by HPLC-MS/MS analysis; type: ADME, subcellular; details: s9, 1 h
How it was run: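 S9 prepared from livers of Sprague-Dawley rats dosed i.g. with phenobarbital/β-naphthoflavone for 3 days. Incubation: 100 mM KH2PO4 pH 7.4, 5 mg/mL S9, compound at 50 μM, 5 min preincubation at 37 °C, then 2 mM NADPH. Samples at 0–60 min, MeOH extraction, FdUMP (m/z 325→129) measured by HPLC-MS/MS. Triplicate.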

Structure (SMILES) | Drug metabolism
COc1cccc(COP(=O)(NCc2ccccc2)OC[C@H]2O[C@@H](n3cc(F)c(=O)[nH]c3=O)C[C@@H]2O)c1 (stereo partly drawn) | 118.7 nmol/min/mg
O=c1[nH]c(=O)n([C@H]2C[C@H](O)[C@@H](COP(=O)(NCc3ccccc3)OCc3cccc([N+](=O)[O-])c3)O2)cc1F (stereo partly drawn) | 14.9 nmol/min/mg
O=c1[nH]c(=O)n([C@H]2C[C@H](O)[C@@H](COP(=O)(NCc3ccccc3)OCc3ccc(Br)cc3)O2)cc1F (stereo partly drawn) | 39.1 nmol/min/mg

The next lines start with the values.

Drug metabolism | Structure (SMILES)
12.5 nmol/min/mg | O=c1[nH]c(=O)n([C@H]2C[C@H](O)[C@@H](COP(=O)(NCc3ccccc3)OCc3cccc(F)c3)O2)cc1F (stereo partly drawn)
58.4 nmol/min/mg | Cc1ccccc1COP(=O)(NCc1ccccc1)OC[C@H]1O[C@@H](n2cc(F)c(=O)[nH]c2=O)C[C@@H]1O (stereo partly drawn)
25.6 nmol/min/mg | O=c1[nH]c(=O)n([C@H]2C[C@H](O)[C@@H](COP(=O)(NCc3ccccc3)OCc3ccc(Cl)cc3)O2)cc1F (stereo partly drawn)
40 nmol/min/mg | O=c1[nH]c(=O)n([C@H]2C[C@H](O)[C@@H](COP(=O)(NCc3ccccc3)OCc3ccc([N+](=O)[O-])cc3)O2)cc1F (stereo partly drawn)
17.4 nmol/min/mg | O=c1[nH]c(=O)n([C@H]2C[C@H](O)[C@@H](COP(=O)(NCc3ccccc3)OCc3ccccc3)O2)cc1F (stereo partly drawn)

tested on: not listed separately; test: Cytotoxicity against human SMMC7721 cells assessed as reduction in cell viability after 72 hrs by MTT assay; type: functional, cell-based; details: SMMC-7721, 72 h
How it was run: (§2)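 Cells in RPMI-1640 with 10% FBS, seeded at 4 × 10³ per well and attached for 24 h. Compound (DMSO ≤0.5% final) added for 72 h at 37 °C, 5% CO2. Viability read by MTT. IC50 set against 0.5% DMSO-treated cells taken as 100% viable. Mean of two independent experiments, each run in triplicate.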

Structure (SMILES) | IC50
O=c1[nH]c(=O)n([C@H]2C[C@H](O)[C@@H](COP(=O)(NCc3ccccc3)OCc3cccc(F)c3)O2)cc1F (stereo partly drawn) | 241 µM
Cc1ccccc1COP(=O)(NCc1ccccc1)OC[C@H]1O[C@@H](n2cc(F)c(=O)[nH]c2=O)C[C@@H]1O (stereo partly drawn) | 18.6 µM
Cc1ccccc1COP(=O)(N[C@@H](C)C(=O)OC(C)C)OC[C@H]1O[C@@H](n2cc(F)c(=O)[nH]c2=O)C[C@@H]1O (stereo partly drawn) | 276 µM
COc1cccc(COP(=O)(NCc2ccccc2)OC[C@H]2O[C@@H](n3cc(F)c(=O)[nH]c3=O)C[C@@H]2O)c1 (stereo partly drawn) | 386 µM
O=c1[nH]c(=O)n([C@H]2C[C@H](O)[C@@H](COP(=O)(NCc3ccccc3)OCc3ccc(Cl)cc3)O2)cc1F (stereo partly drawn) | 133 µM
O=c1[nH]c(=O)n([C@H]2C[C@H](O)[C@@H](COP(=O)(NCc3ccccc3)OCc3ccc(Br)cc3)O2)cc1F (stereo partly drawn) | 107 µM
O=c1[nH]c(=O)n([C@H]2C[C@H](O)[C@@H](COP(=O)(NCc3ccccc3)OCc3ccc([N+](=O)[O-])cc3)O2)cc1F (stereo partly drawn) | > 1000 µM
O=c1[nH]c(=O)n([C@H]2C[C@H](O)[C@@H](COP(=O)(NCc3ccccc3)OCc3ccccc3)O2)cc1F (stereo partly drawn) | 365 µM

tested on: not listed separately; test: Cytotoxicity against human LO2 cells assessed as reduction in cell viability after 72 hrs by MTT assay; type: cell-based; details: L02, 72 h; how it was run: as §2

Structure (SMILES) | IC50
Cc1ccccc1COP(=O)(N[C@@H](C)C(=O)OC(C)C)OC[C@H]1O[C@@H](n2cc(F)c(=O)[nH]c2=O)C[C@@H]1O (stereo partly drawn) | 333 µM

tested on: not listed separately; test: Half life in human plasma by HPLC-MS/MS analysis; type: ADME, cell-free; details: not given
How it was run: (§3)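 Compound at 1 μg/mL final in dog or human plasma, 37 °C. Sampled at 0–24 h and quenched with ice-cold MeOH containing internal standard. Parent measured by LC-MS/MS in ESI negative mode; t1/2 calculated from percent remaining versus 0 h.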

Structure (SMILES) | half-life
Cc1ccccc1COP(=O)(N[C@@H](C)C(=O)OC(C)C)OC[C@H]1O[C@@H](n2cc(F)c(=O)[nH]c2=O)C[C@@H]1O (stereo partly drawn) | > 1440 min

tested on: not listed separately; test: Half life in dog plasma by HPLC-MS/MS analysis; type: ADME, cell-free, Canis lupus familiaris; details: not given; how it was run: as §3

Structure (SMILES) | half-life
Cc1ccccc1COP(=O)(N[C@@H](C)C(=O)OC(C)C)OC[C@H]1O[C@@H](n2cc(F)c(=O)[nH]c2=O)C[C@@H]1O (stereo partly drawn) | > 1440 min

tested on: Plasma; test: Cmax in Sprague-Dawley rat plasma assessed as FDUR formation at 49.87 mg/kg administered through oral gavage measured up to 24 hrs by HPLC-MS/MS analysis; type: ADME, organism-based; parameters: dose 49.87 mg/kg, route oral; details: in vivo; how it was run: as §1

Structure (SMILES) | Cmax
Cc1ccccc1COP(=O)(NCc1ccccc1)OC[C@H]1O[C@@H](n2cc(F)c(=O)[nH]c2=O)C[C@@H]1O (stereo partly drawn) | 40 ng/mL

tested on: Plasma; test: Cmax in Sprague-Dawley rat plasma assessed as 5-FU formation at 49.87 mg/kg administered through oral gavage measured up to 24 hrs by HPLC-MS/MS analysis; type: ADME, organism-based; parameters: dose 49.87 mg/kg, route oral; details: in vivo; how it was run: as §1

Structure (SMILES) | Cmax
Cc1ccccc1COP(=O)(NCc1ccccc1)OC[C@H]1O[C@@H](n2cc(F)c(=O)[nH]c2=O)C[C@@H]1O (stereo partly drawn) | 14 ng/mL
